# Screening results: PubChem BioAssay, Sanford-Burnham Center for Chemical Genomics
# Rows were chosen to be rich in hits. Some 3.3% of all compounds tested hit in one or more screens of this group.
# SENP6 inh: SENP6 protease inhibitors, primary screen, biochemical, luminescence, uHTS | Sentrin-specific protease 6 (Homo sapiens), Q9GZR1 | Recombinant SENP6 catalytic domain, aminoluciferin luminescence | inhibition, % at 10 µM | 330,000 compounds, 1.8% hits;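 active means inhibition above about 50% at the single tested dose, limit read from the data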;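 further: plate controls were DMSO wells with enzyme for no effect and DMSO wells lacking enzyme for full effect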
# SENP8 block-1: human SENP8 protease inhibitors, primary screen, biochemical, fluorescence, Nedd8 protein substrate, uHTS; 360,000 compounds, 0.64% hits; Sentrin-specific protease 8 (Homo sapiens), Q96LD8; recombinant SENP8; inhibition, % at 20 µM; in the data active means inhibition mostly above about 40%, no sharp cut-off; inactive means mostly below about 27%
# SENP7 inh: SENP7 protease inhibitors, primary screen, biochemical, luminescence, uHTS | Sentrin-specific protease 7 (Homo sapiens), Q9BQF6 | recombinant SENP7, Z-RLRGG-aminoluciferin luminescence, 40 min | inhibition, % at 5 µM | 330,000 compounds, 1.5% hits | AID 434973, 2010;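 active means inhibition above about 50% at the single test dose, limit read from the data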;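 further: plate controls were DMSO with enzyme for no effect and no enzyme buffer wells for full effect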
# Target sequence (Q9BQF6 706-1050 limits assumed): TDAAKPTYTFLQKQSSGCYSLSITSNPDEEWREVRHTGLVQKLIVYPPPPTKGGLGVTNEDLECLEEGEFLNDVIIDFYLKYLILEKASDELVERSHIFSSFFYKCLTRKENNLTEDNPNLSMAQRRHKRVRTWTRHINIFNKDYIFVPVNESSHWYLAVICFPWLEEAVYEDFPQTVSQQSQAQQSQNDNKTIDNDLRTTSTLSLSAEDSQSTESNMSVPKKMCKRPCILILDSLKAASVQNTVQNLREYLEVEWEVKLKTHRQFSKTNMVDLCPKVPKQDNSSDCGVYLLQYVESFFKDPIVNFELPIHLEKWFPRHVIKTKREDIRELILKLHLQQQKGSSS
# SENP8 block-2: SENP8 protease inhibitors, primary screen, biochemical, luminescence. AID 2540, 2010. 330,000 compounds, 1.2% hits. purified SENP8, Z-RLRGG-aminoluciferin cleavage. inhibition, % at 10 µM. Sentrin-specific protease 8 (Homo sapiens), Q96LD8; in the data active means inhibition above about 50%
# CendR NRP1 mod: modulators of CendR peptide binding to NRP-1, primary screen, biochemical, fluorescence polarization, uHTS | FAM-RPARPAR peptide binding to NRP-1 | inhibition, % at 25 µM | 360,000 compounds, 0.85% hits;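 active means inhibition or corrected inhibition above about 18%, plus a signal ratio from 0.5 to 1.5, limit read from the data, passing the limit was not always enough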
# SENP1 inh: human SENP1 catalytic domain inhibitors, primary screen, biochemical, FRET, uHTS | 360,000 compounds, 0.21% hits | inhibition, % at 10 µM | recombinant SENP1 catalytic domain, CyPet-SUMO1-YPet FRET cleavage | Sentrin-specific protease 1 (Homo sapiens), Q9P0U3;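 active means inhibition at least 30% at 10 µM, raw YFP signal under a set limit, fluorescence ratio 0.5 to 1.5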;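 further: 0% = enzyme with DMSO and 100% = no enzyme wells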
# Target sequence (Q9P0U3 419-644 limits assumed): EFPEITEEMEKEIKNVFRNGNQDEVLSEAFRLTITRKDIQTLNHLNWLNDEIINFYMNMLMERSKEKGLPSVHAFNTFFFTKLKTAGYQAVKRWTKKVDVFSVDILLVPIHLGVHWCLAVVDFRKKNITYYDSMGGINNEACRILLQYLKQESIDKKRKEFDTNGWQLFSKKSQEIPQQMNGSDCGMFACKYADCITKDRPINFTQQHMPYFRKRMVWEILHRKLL
#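 Material – human SENP1 catalytic domain · Input – SENP1 enzyme, 20 pM final · Compound dosing – single concentration of 10 µM compound, 0.5% DMSO final · Timing – enzyme reaction for 50 min at room temperature, dark · Measured by – FRET fluorescence in CFP and YFP emission channels · Control set – no-enzyme wells low, DMSO-plus-enzyme wells high control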
# SENP8 conf: SENP8 protease inhibitors, retest, confirmation, biochemical, luminescence, single concentration. shares compounds with SENP7 inh. Recombinant SENP8, Z-RLRGG-aminoluciferin luminescence, 60 min. inhibition, % at 12.5 µM. 6,200 compounds, 40% hits;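 active means mean inhibition across replicates above about 50%, limit read from the data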
# SENP6 conf: SENP6 protease inhibitors, confirmation, biochemical, luminescence, single concentration; shares compounds with SENP7 inh; recombinant SENP6, Z-RLRGG-aminoluciferin luminescence; inhibition, % at 12.5 µM; 6,200 compounds, 58% hits; AID 488915, 2010
# SENP7 confirm: SENP7 protease inhibitors, retest, confirmation, biochemical, luminescence, single concentration. shares compounds with SENP7 inh. recombinant SENP7, Z-RLRGG-aminoluciferin luminescence, 40 min. inhibition, % at 12.5 µM. 6,200 compounds, 69% hits. AID 488917, 2010
# Casp3 SENP sel: caspase-3 protease inhibitors, confirmation, selectivity assay for SENP inhibitor project, biochemical, single concentration. shares compounds with SENP7 inh. purified caspase-3, Z-DEVD-aminoluciferin luminescence, 60 min. inhibition, % at 12.5 µM. 6,200 compounds, 60% hits;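 active means mean inhibition above about 50%, limit read from the data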;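 further: plate controls were enzyme with DMSO for no effect and wells without caspase-3 for full effect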
# SENP luc ctr: counter-screen for SENP inhibitors: luminescence interference | shares compounds with SENP7 inh | Pre-incubated SENP8/Z-RLRGG-aminoluciferin, luciferase luminescence interference | inhibition, % at 12.5 µM | 6,200 compounds, 39% hits | AID 488919;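 active means mean inhibition above about 50% when retested at one dose, limit read from the data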;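 further: plate controls were DMSO wells with completed reaction for no effect and substrate without enzyme for full effect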
# Numbers without * were called inactive; nt = no result given; ! = not active in a repeat.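 How the source made its calls, unless noted: active means mean inhibition above about 50% in the one-dose retest (limit read from the data); inactive means the rest.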
SMILES,SENP6 inh,SENP8 block-1,SENP7 inh,SENP8 block-2,CendR NRP1 mod,SENP1 inh,SENP8 conf,SENP6 conf,SENP7 confirm,Casp3 SENP sel,SENP luc ctr
O=C(Nc1nc2c(s1)CCCC2)C1COc2ccccc2O1 (configuration not stated),67*,20,59*,59*,-1,0,75*,73*,92*,67*,32
CCOc1cc2c(C#N)c(N3CCNCC3)nc(N)c2c(N)n1,88*,-326,47,37,2,-92,-8,-4,-8,2,1
CCOC(=O)C1(C)CCN1C(=O)c1cccc(C#N)c1 (configuration not stated),nt,11,nt,nt,-15,5,nt,nt,nt,nt,nt
CN1N=C2c3ccccc3CCC2C1c1ccc(Cl)cc1 (configuration not stated),31,-195,7,59*,16,0,-5,-2,1,-1,-2
CCc1ccccc1NC(=O)CN(C)C(=O)COC(=O)c1c(Cl)cccc1Cl,-12,1,-9,-24,11,-1,nt,nt,nt,nt,nt
CN(C(=O)c1ccco1)c1nc2c(s1)CCCC2,-4,28,92*,85*,-5,-1,8,91*,101*,94*,89*
O=C(/C=C/Nc1ccccc1)c1ccc(Oc2ncccn2)cc1,76*,-294,82*,65*,12,-74,29,58*,59*,82*,14
COc1ccc(C)c2sc(=NC(=O)c3cccc(N4C(=O)CCC4=O)c3)n(C)c12,51*,-394,78*,25,-7,2,-4,-2,0,15,3
COc1ccc(Cl)cc1-c1noc([C@@H]2O[C@H](CO)[C@H](O)[C@H](O)[C@H]2O)n1,nt,24,nt,nt,-1,1,nt,nt,nt,nt,nt
CCC1NC(=O)c2cccnc2-n2c1nc1ccc(F)cc1c2=O (configuration not stated),nt,2,nt,nt,0,-1,nt,nt,nt,nt,nt
COc1ccc(/C=C2/SC(=O)NC2=O)cc1,86*,6,62*,71*,-12,0,81*,76*,89*,74*,84*
CC(Nc1ccc2ccccc2c1)C(=O)N/N=C/c1ccncc1 (configuration not stated),56*,18,32,48,25*,10,-23,-17,-6,-6,-6
Cn1c(=O)c2ncn(CC(=O)Nc3cccc(-c4nc5ccccc5s4)c3)c2n(C)c1=O,72*,-146,-8,60*,-3,-5,12,43,64*,36,24
COc1ccc(C(=O)c2cc3cccc(OC)c3o2)cc1,84*,-16,83*,82*,21,2,88*,86*,97*,76*,66*
COC(=O)c1ccccc1NC1=C/C(=N\S(=O)(=O)c2cccs2)c2ccccc2C1=O,63*,53*!,52*,89*,20,5,29,64*,18,31,8
CC(=O)c1ccc(N/C=C\C(=O)c2ccc(C)cc2)cc1,-17,-369,19,-2,-10,-156,nt,nt,nt,nt,nt
Cc1ccc(NC(=O)CCC(=O)c2cccs2)nc1,-7,-18,-5,0,-6,-6,nt,nt,nt,nt,nt
Cc1ccsc1C(=O)NNC(=O)c1ccccc1F,42,1,58*,29,2,3,26,27,76*,83*,56*
Cc1ccc(C(=O)Nc2ncc(Cc3ccccc3)s2)o1,71*,-10,63*,51*,-11,-3,6,68*,92*,62*,56*
COc1ccc([C@H]2C(C(=O)O)=C[C@@H](C(C)(C)C)N2S(=O)(=O)c2ccc(C)cc2)cc1OC,0,11,4,4,-17,0,nt,nt,nt,nt,nt
Cc1ccc(NC(=O)c2cc(C)n(-c3ccccc3)c2C)cc1,86*,16,72*,67*,-6,1,86*,85*,97*,73*,43
CCCS(=O)(=O)NC(=O)C1(C)CCN(C(=O)c2ccc(OC)c(F)c2)C1 (configuration not stated),nt,19,nt,nt,-1,2,nt,nt,nt,nt,nt
CC1(C(=O)Nc2cccc3cccnc23)CCN1C(=O)CC1CC1 (configuration not stated),nt,-15,nt,nt,14,-4,nt,nt,nt,nt,nt
Cc1ccc(-c2csc(NC(=O)c3cccc(S(=O)(=O)N4CCN(C)CC4)c3)n2)cc1,-11,-43,4,-2,2,3,nt,nt,nt,nt,nt
Cc1c(C)n(CC(O)CSc2ccccc2)c2ccccc12 (configuration not stated),nt,8,nt,nt,1,2,nt,nt,nt,nt,nt
SMILES,SENP6 inh,SENP8 block-1,SENP7 inh,SENP8 block-2,CendR NRP1 mod,SENP1 inh,SENP8 conf,SENP6 conf,SENP7 confirm,Casp3 SENP sel,SENP luc ctr
COc1cccc2sc3ccc(C#Cc4ccc(N)cc4)cc3c(=O)c12,-2,-24,14,-10,11,-13,nt,nt,nt,nt,nt
CC(=O)c1ccc(NC(=O)CSc2nnc(NC(=O)c3ccco3)s2)cc1,55*,-23,47,55*,6,1,9,10,15,13,7
O=C(Nc1ccc2c(c1)CCC2)c1cccs1,36,14,78*,62*,3,1,83*,87*,96*,83*,83*
CCCc1ccc(-c2cc(C(=O)N/N=C/c3ccc([N+](=O)[O-])o3)c3ccccc3n2)cc1,0,-14,7,-7,-6,-5,nt,nt,nt,nt,nt
C=CCn1c(=O)c(C#N)cc2c(=O)n3ccccc3nc21,-22,-403,-6,-7,2,-27,nt,nt,nt,nt,nt
Cc1[nH]n(-c2ccc([N+](=O)[O-])cc2)c(=O)c1C=NCCN1CCN(C(=O)c2ccccc2)CC1,88*,28,90*,70*,4,6,27,44,31,67*,59*
Cc1ccc(NC(=O)Nc2nnc([C@@H]3C[C@H](O)[C@@H](CO)O3)s2)cc1,nt,20,nt,nt,-1,1,nt,nt,nt,nt,nt
